The results in this text go back to ChEMBL document CHEMBL1155638, “Anti-AIDS agents 38. Anti-HIV activity of 3-O-acyl ursolic acid derivatives” (J Nat Prod, 2000).

A short description of data set [1]: Therapeutic index, IC50 for human T-lymphoid H9 cells to EC50 for HIV1 3B isolate. In kind it is cell-based. As to conditions: read-out: Ratio IC50/EC50; call rule not given here. In outline: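 Ratio of IC50 (Coulter count, mock-infected H9 cells, 4 days) to EC50 (p24 ELISA, HIV-1 IIIB-infected H9 cells, 4 days), both determined in parallel within the same assay.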
Data set [2] concerns Human immunodeficiency virus 1. Description: Antiviral activity against HIV1 replication in human H9 cells. As to conditions: for EC50: Homo sapiens, H9; for Activity: human, h9.
In data set [3] the test system is H9 (human). Description: Cytotoxicity against human H9 cells assessed as growth inhibition after 4 days.

Consider `C[C@@H]1CC[C@]2(C(=O)O)CC[C@]3(C)C(=CC[C@@H]4[C@@]5(C)CC[C@H](O)C(C)(C)[C@@H]5CC[C@]43C)[C@@H]2[C@]1(C)O` [POMOLIC ACID], for which the selectivity ratio in data set [1] came to 16.3. Besides, a half-maximal response in data set [2] (EC50) required 3 µM.
For `CC1(C)CC[C@]2(C(=O)O)CC[C@]3(C)C(=CC[C@@H]4[C@@]5(C)CC[C@H](O)C(C)(C)[C@@H]5CC[C@]43C)[C@@H]2C1` [OLEANOLIC_ACID], the selectivity ratio in data set [1] is 12.9.
`C[C@H]1[C@H](C)CC[C@]2(C(=O)O)CC[C@]3(C)C(=CC[C@@H]4[C@@]5(C)CC[C@H](OC(=O)CC(C)(C)C(=O)O)C(C)(C)[C@@H]5CC[C@]43C)[C@H]12`: in data set [1], the selectivity ratio was found to be 23.6. Also, the EC50 in data set [2] was determined as 2.1 µM. Moreover, the IC50 in data set [3] (H9, 96 h) stood at 49.5 µM.
For `C[C@H]1[C@H](C)CC[C@]2(C(=O)O)CC[C@]3(C)C(=CC[C@@H]4[C@@]5(C)CC[C@H](OC(=O)CCC(=O)O)C(C)(C)[C@@H]5CC[C@]43C)[C@H]12` the same measures were 2.9, 15.3 µM and 44.9 µM.
`C[C@H]1[C@H](C)CC[C@]2(C(=O)O)CC[C@]3(C)C(=CC[C@@H]4[C@@]5(C)CC[C@H](OC(=O)CC(C)(C)CC(=O)O)C(C)(C)[C@@H]5CC[C@]43C)[C@H]12`: the Activity result in data set [2] is reported as “Not Active”. Further, the IC50 in data set [3] (H9, 96 h) turned out to be 7 µM.
Taken in the same sequence, the figures for `C[C@H]1[C@H](C)CC[C@]2(C(=O)O)CC[C@]3(C)C(=CC[C@@H]4[C@@]5(C)CC[C@H](OC(=O)CC(C)(C)C)C(C)(C)[C@@H]5CC[C@]43C)[C@H]12` were “Not Active” and greater than 18 µM.
In the case of `C=C(C)[C@@H]1CC[C@]2(C(=O)O)CC[C@]3(C)[C@H](CC[C@@H]4[C@@]5(C)CC[C@H](OC(=O)CC(C)(C)C(=O)O)C(C)(C)[C@@H]5CC[C@]43C)[C@@H]12` [BEVIRIMAT], in data set [1], the selectivity ratio is greater than 20000. In data set [2], this compound had an EC50 of less than 0.00035 µM. The IC50 in data set [3] (H9, 96 h) is 7 µM.
Take `C[C@H]1[C@H](C)CC[C@]2(C(=O)O)CC[C@]3(C)C(=CC[C@@H]4[C@@]5(C)CC[C@H](OC(=O)C(C)(C)CC(=O)O)C(C)(C)[C@@H]5CC[C@]43C)[C@H]12`: in data set [2], the Activity entry was “Not Active”. The IC50 in data set [3] (H9, 96 h) amounted to 30.7 µM.
Regarding `C=C(C)[C@@H]1CC[C@]2(C(=O)O)CC[C@]3(C)[C@H](CC[C@@H]4[C@@]5(C)CC[C@H](O)C(C)(C)[C@@H]5CC[C@]43C)[C@@H]12` [BETULINIC ACID], in data set [1], the selectivity ratio worked out at 9.2. The half-inhibitory concentration (IC50) in data set [3] (H9, 96 h) came to 12.9 µM.
As for `CC1(C)CC[C@]2(C(=O)O)CC[C@]3(C)C(=CC[C@@H]4[C@@]5(C)CC[C@H](OC(=O)CC(C)(C)C(=O)O)C(C)(C)[C@@H]5CC[C@]43C)[C@@H]2C1`, the selectivity ratio in data set [1] is 22300.
Take `CC(C)CC(=O)O[C@H]1CC[C@]2(C)[C@H]3CC=C4[C@@H]5[C@@H](C)[C@H](C)CC[C@]5(C(=O)O)CC[C@@]4(C)[C@]3(C)CC[C@H]2C1(C)C`: the Activity entry in data set [2] was “Not Active”. Besides, the half-maximal inhibitory concentration (IC50) in data set [3] (H9, 96 h) was greater than 18.5 µM.
On to `C[C@H]1[C@H](C)CC[C@]2(C(=O)O)CC[C@]3(C)C(=CC[C@@H]4[C@@]5(C)CC[C@H](O)C(C)(C)[C@@H]5CC[C@]43C)[C@H]12`, for which the IC50 in data set [3] (h9) worked out at 1.8 µM.
Consider `C[C@H]1[C@H](C)CC[C@]2(C(=O)O)CC[C@]3(C)C(=CC[C@@H]4[C@@]5(C)CC[C@H](OC(=O)CCCC(=O)O)C(C)(C)[C@@H]5CC[C@]43C)[C@H]12`, for which, in data set [1], the selectivity ratio came out at 4.8. In addition, the midpoint of the response in data set [2], the EC50, lay at 6.4 µM. Also, the half-maximal inhibitory concentration (IC50) in data set [3] (H9, 96 h) was found to be 30.7 µM.
`C[C@H]1[C@H](C)CC[C@]2(C(=O)O)CC[C@]3(C)C(=CC[C@@H]4[C@@]5(C)CC[C@H](OC(=O)COCC(=O)O)C(C)(C)[C@@H]5CC[C@]43C)[C@H]12`: the selectivity ratio in data set [1] came to 156. A half-maximal effect in data set [2] (EC50) was put at 0.31 µM. In addition, the IC50 in data set [3] (H9, 96 h) was found to be 48.2 µM.
